Measured values taken from ChEMBL document CHEMBL1145295, “Synthesis and biological evaluation of 5-arylamino-6-chloro-1H-indazole-4,7-diones as inhibitors of protein kinase B/Akt” (Bioorg Med Chem Lett, 2006).
Activity calls are given as the source filed them. The rule behind the calls is not given here.

Assays:
[1] = target: RAC-alpha serine/threonine-protein kinase (Homo sapiens, UniProt P31749); assay: Inhibition of Akt1 activity assessed as decrease in GSK3 phosphorylation; format: functional
How it was run: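 Akt1 enzyme (10 U/µL) preincubated 10 min at 37 °C with compound in DMSO in HEPES 20 mM, NaCl 14.3 mM, EDTA 1 mM, DTT 2 mM. Then 3 µL of 2 mM ATP and GSK3 fusion protein added, 30 min at 37 °C. Stopped at 70 °C for 5 min. Phospho-GSK3 detected by SDS-PAGE/Western or dot blot with anti-phospho (Ser21/9) antibody, ECL and densitometry.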

[2] = Cytotoxicity against human KATO3 cells by MTT assay; format: functional, cell-based
How it was run: (§1)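 MTT colorimetric cytotoxicity assay following NCI protocols. Cells grown in DMEM with 10% heat-inactivated FBS at 37 °C, 5% CO₂.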

HepG2 = assay: Cytotoxicity against human HepG2 cells by MTT assay; format: functional, cell-based; how it was run: as §1
[3] = target: T1, Serine/threonine-protein kinase AKT (Homo sapiens) (UniProt P31751+Q9Y243+P31749); assay: Inhibition of GSK3-beta phosphorylation in PC3 cells at 10 uM upto 5 hrs; format: functional, cell-based; details: PC-3, TDE = time-dependent effect
How it was run: (§2)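 PC-3 cells (2×10⁶) cultured one day in DMEM/10% FBS, then exposed to 10 µM compound for up to 5 h. Lysates (70 µg) resolved on 12% gel. Western blot with anti-phospho-GSK3α/β (Ser21/9), anti-phospho-Akt (Ser473), anti-Akt and anti-GSK3β antibodies, ECL and densitometry. Values are relative to DMSO treatment.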

PC-3 [4] = assay: Inhibition of Akt1 phosphorylation in PC3 cells at 10 uM upto 5 hrs; format: functional, cell-based; details: Homo sapiens; how it was run: as §2
[5] = target: T1, Serine/threonine-protein kinase AKT (Homo sapiens); assay: Inhibition of GSK3-alpha phosphorylation in PC3 cells at 10 uM upto 5 hrs; format: functional, cell-based; details: PC-3, TDE = time-dependent effect; how it was run: as §2
PC-3 [6] = assay: Cytotoxicity against human PC3 cells by MTT assay; format: functional, cell-based; how it was run: as §1
PC-3 [7] = assay: Antitumor activity against human PC3 cell xenografted in nude mouse at 5 mg/kg/day after 16 days; format: functional
How it was run: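 Male nude mice, 4 weeks old, inoculated sc in the flank with PC-3 cells (10⁶ cells/site). At 200 mm³ tumors, randomized into groups (n = 6). Dosed iv daily for 16 days in cremophor vehicle (ethanol 7%, cremophor 7%, water). Tumors measured twice weekly by caliper, volume = length·width²/2. Inhibition is relative to vehicle at day 16.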

T1 sequence (P31749 whole entry, looked up): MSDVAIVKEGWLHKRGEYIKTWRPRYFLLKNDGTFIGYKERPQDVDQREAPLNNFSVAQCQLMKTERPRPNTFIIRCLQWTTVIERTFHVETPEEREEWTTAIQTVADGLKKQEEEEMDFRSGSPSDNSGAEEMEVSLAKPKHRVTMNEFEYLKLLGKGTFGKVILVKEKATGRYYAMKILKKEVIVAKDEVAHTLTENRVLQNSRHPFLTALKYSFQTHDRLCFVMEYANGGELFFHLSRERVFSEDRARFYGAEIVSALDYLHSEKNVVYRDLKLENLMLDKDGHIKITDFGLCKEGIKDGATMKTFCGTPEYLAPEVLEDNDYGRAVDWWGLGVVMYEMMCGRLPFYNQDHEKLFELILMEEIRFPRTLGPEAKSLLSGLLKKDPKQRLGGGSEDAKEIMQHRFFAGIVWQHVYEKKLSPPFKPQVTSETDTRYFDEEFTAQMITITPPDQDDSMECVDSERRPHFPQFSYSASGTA
T1 sequence (P31751 whole entry, looked up): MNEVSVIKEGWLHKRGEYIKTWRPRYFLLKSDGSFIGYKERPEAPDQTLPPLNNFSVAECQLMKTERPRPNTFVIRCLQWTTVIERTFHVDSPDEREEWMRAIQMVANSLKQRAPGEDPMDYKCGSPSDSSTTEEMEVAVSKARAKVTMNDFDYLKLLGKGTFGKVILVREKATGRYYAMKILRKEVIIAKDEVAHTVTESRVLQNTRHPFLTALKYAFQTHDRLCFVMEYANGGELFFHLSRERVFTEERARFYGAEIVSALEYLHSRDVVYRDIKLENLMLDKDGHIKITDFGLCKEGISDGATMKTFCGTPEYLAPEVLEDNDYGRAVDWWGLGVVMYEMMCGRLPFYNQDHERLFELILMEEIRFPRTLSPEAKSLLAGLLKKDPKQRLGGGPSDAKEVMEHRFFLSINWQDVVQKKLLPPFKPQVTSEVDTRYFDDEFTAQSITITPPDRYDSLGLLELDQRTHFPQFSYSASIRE
T1 sequence (Q9Y243 whole entry, looked up): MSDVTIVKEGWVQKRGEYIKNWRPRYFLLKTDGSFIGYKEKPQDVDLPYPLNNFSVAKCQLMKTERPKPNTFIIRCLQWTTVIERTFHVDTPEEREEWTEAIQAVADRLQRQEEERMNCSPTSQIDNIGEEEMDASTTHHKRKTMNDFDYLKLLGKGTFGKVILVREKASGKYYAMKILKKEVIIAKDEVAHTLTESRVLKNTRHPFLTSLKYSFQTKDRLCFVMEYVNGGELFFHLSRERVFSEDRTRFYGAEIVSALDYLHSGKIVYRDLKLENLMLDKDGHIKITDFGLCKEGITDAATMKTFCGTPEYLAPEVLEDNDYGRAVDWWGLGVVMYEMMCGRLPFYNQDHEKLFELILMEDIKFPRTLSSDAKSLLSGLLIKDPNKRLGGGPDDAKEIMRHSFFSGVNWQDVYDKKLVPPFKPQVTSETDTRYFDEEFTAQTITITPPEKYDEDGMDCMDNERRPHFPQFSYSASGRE
Sequence of RAC-alpha serine/threonine-protein kinase (P31749 whole entry, the tested form may be a part): as the sequence (P31749 whole entry, looked up) above

SMILES | IC50 [1] [µM] | IC50 [2] [µM] | IC50 (HepG2) [µM] | inhibition [3] | Activity (PC-3 [4]) | inhibition [5] | IC50 (PC-3 [6]) [µM] | Activity (PC-3 [7]) [%]
O=C1C(Sc2ccc(Cl)c(Cl)c2)=C(Cl)C(=O)c2[nH]ncc21 | 12.3 | > 100 | 88.7 |  |  |  |  | 
O=C1C(Nc2ccc(F)cc2)=C(Cl)C(=O)c2[nH]ncc21 | > 50 | 61.4 | 37.2 |  |  |  |  | 
O=C1C(Nc2cccc(F)c2)=C(Cl)C(=O)c2[nH]ncc21 | 11.8 | 3.9 | 8.9 | tde | Active | tde | 6.3 | 
CCOc1ccc(NC2=C(Cl)C(=O)c3[nH]ncc3C2=O)cc1 | 4.9 | 9.7 | 11.2 |  |  |  |  | 
O=C1C(Nc2ccc(F)cc2F)=C(Cl)C(=O)c2[nH]ncc21 | 16 | 9.9 | 2 |  |  |  |  | 
Nc1ccc(N)c2[nH]ncc12 | > 50 | > 100 | > 100 |  |  |  |  | 
O=C1C(Nc2cccc(Br)c2)=C(Cl)C(=O)c2[nH]ncc21 | 13.9 | 8.9 | 6.1 |  |  |  |  | 
O=C1C(Nc2ccc(C(F)(F)F)cc2)=C(Cl)C(=O)c2[nH]ncc21 | 12.4 | 13.8 | 9.2 | tde | Active | tde | 13.7 | 27.1
O=C1C(Nc2cc(F)cc(F)c2)=C(Cl)C(=O)c2[nH]ncc21 | > 50 | 75.8 | 37.6 |  |  |  |  | 
O=C1C(Nc2ccccc2F)=C(Cl)C(=O)c2[nH]ncc21 | 15.8 | 20.2 | 15.8 |  |  |  |  | 
Cc1cc(C)cc(SC2=C(Cl)C(=O)c3[nH]ncc3C2=O)c1 | > 50 | > 100 | > 100 |  |  |  |  | 
